The source of these data is ChEMBL document CHEMBL1144532, “Antiprotozoal and antimicrobial activities of O-alkylated and formylated acylphloroglucinols” (Bioorg Med Chem, 2007).

Structures are written as SMILES. In brackets after ≈: the same amount, converted by molar mass. Activity calls are given as the source filed them. The calls are words filed in the database; no cut-off is given here. Bounds are passed on as bounds.

The test system of data set [1] is Staphylococcus aureus. Description: Antibacterial activity against methicillin-resistant Staphylococcus aureus at 20 ug/mL. Format: functional, organism-based. The method, boiled down: (§1)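 Samples in DMSO, serially diluted in 0.9% saline, tested in duplicate. Inoculum set against the 0.5 McFarland standard by absorbance at 630 nm, then diluted in broth. Growth, solvent and media controls included. Absorbance read at 630 nm before and after incubation. IC50 taken from percent growth versus concentration. Inactivity was scored at 20 µg/mL.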

Data set [2] has as its system Mycobacterium intracellulare. Kind of data set: Antimicrobial activity against Mycobacterium intracellular. Format: functional, organism-based. The gist of the method:
(§2)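 Samples in DMSO serially diluted in 0.9% saline, tested in duplicate; inocula set against 0.5 McFarland standard (absorbance 630 nm) and diluted in broth to recommended levels. Growth, solvent and media controls included. Read at 630 nm, or fluorescence 544ex/590em for M. intracellulare (modified Alamar Blue), before and after incubation; IC50 from percent growth versus concentration.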

For data set [3], the system named is Plasmodium falciparum. Kind of data set: Antimalarial activity against Plasmodium falciparum D6. Format: functional, organism-based. The gist of the method:
(§3)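 P. falciparum-infected erythrocytes at 2% parasitemia, 2% hematocrit in RPMI 1640 with 10% human serum and 60 µg/mL amikacin, exposed to serial dilutions 72 h at 37 °C under 90% N2/5% O2/5% CO2. Parasite LDH measured with Malstat reagent then NBT/PES, stopped with 5% acetic acid, A650; IC50 from dose–response. DMSO 0.25% vehicle.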

The test system of data set [4] is Candida albicans. Kind of data set: Antifungal activity against Candida albicans at 20 ug/mL. Format: functional, organism-based.
For data set [5], the system named is Leishmania donovani. Description: Antileishmanial activity against Leishmania donovani promastigotes after 48 hrs at 40 ug/mL by Alamar blue assay. Format: functional, organism-based.
Data set [6] concerns Aspergillus fumigatus. Kind of data set: Antifungal activity against Aspergillus fumigatus. Format: functional, organism-based. The gist of the method:
as §2

In data set [7] the test system is Plasmodium falciparum. Description: Antimalarial activity against Plasmodium falciparum W2. Format: functional, organism-based. The gist of the method:
as §3

The test system of data set [8] is LLC-PK1. Kind of data set: Cytotoxicity against LLC-PK1 cells up to 4.76 ug/mL by neutral red assay. Format: cell-based, Sus scrofa. The note with it: pig.
Data set [9] concerns Vero. Kind of data set: Cytotoxicity against Vero cells up to 4.76 ug/mL by neutral red assay. The note with it: chlorocebus sabaeus. Format: cell-based.
Data set [10] concerns Cryptococcus neoformans. Kind of data set: Antifungal activity against Cryptococcus neoformans at 20 ug/mL. Format: functional, organism-based.
Data set [11] relates to Vero. Description: Cytotoxicity against Vero cells by neutral red assay. Format: cell-based. The note with it: chlorocebus sabaeus. The method, boiled down: (§4)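 Cells seeded 25,000/well, grown 24 h, then exposed to samples 48 h; viable cells quantified by neutral red uptake. IC50 taken from logarithmic plots of growth inhibition versus concentration; DMSO vehicle control.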

For data set [12], the system named is LLC-PK1. Kind of data set: Cytotoxicity against LLC-PK1 cells by neutral red assay. Format: cell-based. To be noted: Sus scrofa. The method, boiled down: as §4
Data set [13] concerns Leishmania donovani. Description: Antileishmanial activity against Leishmania donovani promastigotes after 48 hrs by Alamar blue assay. Format: functional, organism-based. The method, boiled down: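 L. donovani promastigotes grown in RPMI 1640 + 10% fetal calf serum at 26 °C; 3-day culture diluted to 5 × 10^5/mL, drug dilutions made directly in suspension, 48 h at 26 °C. Alamar blue fluorescence 544 nm ex/590 nm em; IC50 and IC90 from percent growth vs concentration curves.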

Data set [14] relates to Vero. Description: Cytotoxicity against Vero cells up to 23.8 ug/mL by neutral red assay. Format: cell-based. To be noted: chlorocebus sabaeus.
Data set [15] deals with LLC-PK1. Description: Cytotoxicity against LLC-PK1 cells up to 23.8 ug/mL by neutral red assay. Format: cell-based, Sus scrofa. The note with it: pig.
In data set [16] the test system is Candida albicans. Description: Antifungal activity against Candida albicans. Format: functional, organism-based. The method, boiled down: as §2
For data set [17], the system named is Cryptococcus neoformans. Kind of data set: Antifungal activity against Cryptococcus neoformans. Format: functional, organism-based. The method, boiled down: as §2
The test system of data set [18] is Staphylococcus aureus. Description: Antibacterial activity against methicillin-resistant Staphylococcus aureus. Format: functional, organism-based. The gist of the method:
as §1

With `CC(C)CCc1c(O)c(C=O)c(O)c(C=O)c1O`, the result in data set [1], in [2], in [3], in data set [4], in data set [5] and in data set [6] was inactive. The result in data set [7] and in data set [10] was inactive. In addition, the Activity entry in [8] and in data set [9] was “Not Active” in each case.
Consider `CC(=O)c1c(O)cc(O)c(C=O)c1O`, for which the result in [1], in [2], in data set [3], in data set [4], in [5] and in data set [6] was inactive. For the same compound, the outcome in data set [7] and in [10] was inactive. For the same compound, the IC50 in [11] was found to be 17.5 µg/mL (≈ 89.2 µM); in data set [12], 10 µg/mL (≈ 51 µM).
With `C/C(=C\O)C(=O)c1c(O)cc(O)c(C=O)c1O`, the outcome in data set [1], in [2], in data set [3], in data set [6] and in data set [7] was inactive. Moreover, the IC50 was 29 µg/mL (≈ 122 µM) in data set [13], 2 µg/mL (≈ 8.4 µM) in data set [16] and 2.5 µg/mL (≈ 10.5 µM) in data set [17]. The compound further yielded an IC90 in data set [13] above 40 µg/mL. Also, the Activity entry in [14] and in data set [15] was “Not Active” in each case.
For `CCC(=O)c1c(O)cc(O)c(C=O)c1O`, the outcome in data set [1], in data set [2], in data set [3], in data set [4], in data set [5] and in data set [6] was inactive. In data set [7], the result was inactive. Besides, the IC50 in data set [11] came to 18 µg/mL (≈ 85.6 µM); in data set [12] it was 11 µg/mL (≈ 52.3 µM); in [17], 15 µg/mL (≈ 71.4 µM).
For `Cc1c(O)c(C=O)c(O)c(C(=O)CC(C)C)c1O` [GRANDINOL], the IC50 turned out to be 8 µg/mL (≈ 31.7 µM) in data set [11]; 8 µg/mL (≈ 31.7 µM) in data set [18]; 21 µg/mL (≈ 83.2 µM) in data set [13]; 7 µg/mL (≈ 27.7 µM) in data set [12]; 10 µg/mL (≈ 39.6 µM) in [16]; 10 µg/mL (≈ 39.6 µM) in data set [17]. Further, the outcome in [2], in [3], in [6] and in data set [7] was inactive. Further, the IC90 in data set [13] was determined as 39 µg/mL (≈ 155 µM).
Consider `Cc1c(O)c(C=O)c(O)c(C=O)c1O`, for which the result in [1], in [2], in data set [3], in data set [4], in data set [5] and in data set [6] was inactive. In addition, the outcome in [7] and in data set [10] was inactive. Further, the Activity result in [8] and in data set [9] was “Not Active” throughout.
For `CC(C)CC(=O)c1c(O)c(C=O)c(O)c(C=O)c1O` [JENSENONE], the outcome in data set [2], in data set [3], in data set [6], in data set [7] and in [10] was inactive. Besides, the IC50 was determined as 20 µg/mL (≈ 75.1 µM) in [18], 19 µg/mL (≈ 71.4 µM) in data set [13] and 5.5 µg/mL (≈ 20.7 µM) in data set [16]. Moreover, the concentration for an effect of 90% (IC90) in [13] is 35 µg/mL (≈ 131 µM). The Activity entry in data set [8] and in data set [9] was “Not Active” throughout.
With `C[C@@H]1[C@H](O)[C@@H](C)/C=C/C=C/C=C/C=C/C=C/C=C/C=C/[C@H](O[C@@H]2O[C@H](C)[C@@H](O)[C@H](N)[C@@H]2O)C[C@@H]2O[C@](O)(C[C@@H](O)C[C@@H](O)[C@H](O)CC[C@@H](O)C[C@@H](O)CC(=O)O[C@H]1C)C[C@H](O)[C@H]2C(=O)O` [AMPHOTERICIN B], the result in data set [2] and in [6] was inactive. For the same compound, the figures for the IC50 in data set [13], in data set [16] and in data set [17] were 0.32 µg/mL (≈ 0.346 µM), 0.3 µg/mL (≈ 0.325 µM) and 0.7 µg/mL (≈ 0.758 µM), respectively. Besides, the 90% effect level in data set [13] (IC90) was put at 0.9 µg/mL (≈ 0.974 µM).
`CC(C)CC(=O)c1c(O)cc(O)c(C=O)c1O`: the result in data set [1], in [2], in data set [3], in [4], in [6] and in [7] was inactive. For the same compound, the outcome in [10] was inactive. Moreover, the IC50 in data set [11] is 14 µg/mL (≈ 58.8 µM); in data set [13], 27 µg/mL (≈ 113 µM); in data set [12], 9.5 µg/mL (≈ 39.9 µM). Also, the 90% effect level in [13] (IC90) was put at 40 µg/mL (≈ 168 µM).
Regarding `CC(C)=CCc1c(O)c(C=O)c(O)c(C(=O)/C(C)=C/O)c1O`, the outcome in data set [1], in data set [2], in data set [3], in data set [4], in data set [6] and in data set [7] was inactive. For the same compound, the result in data set [10] was inactive. The values for the IC50 in data set [11] and in data set [12] were 19 µg/mL (≈ 62 µM) and 14.5 µg/mL (≈ 47.3 µM), respectively. This compound also had an IC90 in data set [13] above 40 µg/mL.
Take `CC(=O)c1c(O)cc(O)c(C(C)=O)c1O`: the result in data set [1], in data set [2], in data set [3], in data set [4], in data set [6] and in data set [7] was inactive. Moreover, the result in [10] was inactive. For the same compound, the IC50 in data set [11] stood at 12 µg/mL (≈ 57.1 µM); in [13], 27 µg/mL (≈ 128 µM); in [12] it was 11 µg/mL (≈ 52.3 µM). This compound also registered an IC90 in data set [13] above 40 µg/mL.
Regarding `CCC(=O)c1c(O)c(C)c(O)c(C=O)c1O`, the result in data set [1], in data set [2], in data set [3], in data set [5], in [6] and in [7] was inactive. Moreover, the IC50 in data set [16] is 5 µg/mL (≈ 22.3 µM); in data set [17] it was 20 µg/mL (≈ 89.2 µM). For the same compound, the Activity entry in [8] and in [9] was “Not Active” each time.
In the case of `CC(=O)c1c(O)c(C)c(O)c(C=O)c1O`, the result in data set [1], in data set [2], in data set [3], in data set [5], in [6] and in [7] was inactive. For the same compound, the outcome in data set [10] was inactive. In addition, the IC50 in data set [16] was found to be 15 µg/mL (≈ 71.4 µM). In addition, the Activity result in [8] and in data set [9] was “Not Active” in each case.
